Source: PMC7332640 (Acta Pharmaceutica Sinica. B, 2019)

What was measured:
[1] = In vitro phosphorylation of compounds in rat whole blood; type: in vitro ADME; conditions: for Vmax (phosphorylation): 37 °C, 60 min, 1–100 μmol/L; for Km: read-out: Km (phosphorylation), 37 °C, 60 min, 1–100 μmol/L
How it was run: (§1)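 Test compound was spiked directly into fresh whole blood at eight levels from 1 to 100 and incubated at 37 °C for 60 min. Reactions were quenched with ice-cold acetonitrile, vortexed and centrifuged. The supernatant was analysed by LC-MS/MS for phosphate formation. Km and Vmax were obtained by nonlinear fitting to the Michaelis–Menten equation.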

[2] = In vitro phosphorylation of compounds in human whole blood; type: in vitro ADME; conditions: for Vmax (phosphorylation): 37 °C, 60 min, 1–100 μmol/L; for Km: read-out: Km (phosphorylation), 37 °C, 60 min, 1–100 μmol/L
How it was run: as §1

[3] = type: in vivo; conditions: Sprague–Dawley rats, oral 3 mg/kg
How it was run: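 Male Sprague–Dawley rats, three per group, were fasted 12 h, dosed orally at 3 mg/kg in 0.5% hydroxypropyl methylcellulose, and fed 4 h postdose. Heparinized orbital blood was taken from 0.08 to 48 h, including 6 h, and protein-precipitated with acetonitrile. Parent and phosphorylated drug were quantified by positive-ESI MRM LC-MS/MS on a C18 column with a formic acid water/methanol gradient.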

Row | SMILES | CLint (phosphorylation) [1] | Vmax (phosphorylation) [1] | Km [1] | CLint (phosphorylation) [2] | Vmax (phosphorylation) [2] | Km [2] | phosphorylation level at 6 h after dosing [3]
1 | CCc1nc(-c2ccc(-c3ccc(CC[C@@](C)(N)CO)cc3)cc2)co1.Cl [Compound 23, (R)-2-Amino-4-(4′-(2-ethyloxazol-4-yl)-[1,1′-biphenyl]-4-yl)-2-methylbutan-1-ol hydrochloride] | 0.505 µL/min | 65.2 ± 8.2 pmol/min | 129 ± 15.6 µM | 0.012 µL/min | 0.87 ± 0.09 pmol/min | 65.5 ± 8.3 µM | 94%
2 | CCCCCCCCc1ccc(CC[C@@H](N)CO)cc1.Cl [Compound 22, (R)-2-Amino-4-(4-octylphenyl)butan-1-ol hydrochloride] | 3.121 µL/min | 28.4 ± 4.5 pmol/min | 9.1 ± 1.8 µM | 0.021 µL/min | 1.24 ± 0.31 pmol/min | 58.2 ± 10.6 µM | 69%
3 | CCCCCCCCc1ccc(CC[C@@](C)(N)CO)cc1.Cl [Compound 21, (R)-2-Amino-2-methyl-4-(4-octylphenyl)butan-1-ol hydrochloride] | 1.545 µL/min | 221 ± 36.8 pmol/min | 143 ± 25.4 µM | 0.295 µL/min | 3.36 ± 0.62 pmol/min | 11.4 ± 1.9 µM | 95%
4 | CCc1nc(-c2ccc(-c3ccc(CC[C@@H](N)CO)cc3)cc2)co1.Cl [Compound 24, (R)-2-Amino-4-(4′-(2-ethyloxazol-4-yl)-[1,1′-biphenyl]-4-yl)butan-1-ol hydrochloride] | 0.015 µL/min | 1.9 ± 0.3 pmol/min | 128 ± 23.4 µM | 0.006 µL/min | 0.24 ± 0.05 pmol/min | 40.2 ± 7.3 µM | 89%
5 | CCCCCCCCc1ccc(CCC(N)(CO)CO)cc1 [FTY720, fingolimod, reference compound] | 0.930 µL/min | 63.4 ± 10.2 pmol/min | 68.2 ± 11.2 µM | 0.013 µL/min | 0.33 ± 0.05 pmol/min | 25.7 ± 4.2 µM | 80%
